Experimental data as given in paper PMC8386104 (RSC Chemical Biology, 2020).
Bridge positions count the residues as written; N and C are the ends. Ends that are not written are not given here. Peptide text beside a SMILES is read from it.

Key:
p53:MDM2 = conditions: read-out: inhibition of p53:MDM2; previously reported; cited from earlier work
[1] = Stability of peptides in human serum; type: in vitro ADME; conditions: 25% (v/v) human serum, pH 7.5
In short: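 Peptide (50 μM final) was held 0, 1, 2, 4, 8 and 24 h in 25% (v/v) human serum in PBS (pH 7.5). Serum proteins were precipitated with ACN containing 2% TFA. The full-length peptide peak (MS-confirmed) was quantified by RP-HPLC at 215 nm as a percentage of 0 h recovery. A PBS-only incubation served as control. Single experiment, three technical replicates.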

MDM2 = MDM2 (Homo sapiens, UniProt Q00987); assay: Fluorescence polarization competition, F-pDI:MDM2; type: binding; conditions: for IC50, inhibition of F-pDI:MDM2 interaction: fluorescence polarization, 10 nM F-pDI, 8 nM MDM2, Tris buffer, three technical replicates
MDMX = target: T1, MDMX (Homo sapiens, UniProt O15151); assay: Fluorescence polarization competition, F-pDI:MDMX; type: binding; conditions: for IC50, inhibition of F-pDI:MDMX interaction: fluorescence polarization, 10 nM F-pDI, 45 nM MDMX, Tris buffer, three technical replicates
T1 sequence (O15151 1-490): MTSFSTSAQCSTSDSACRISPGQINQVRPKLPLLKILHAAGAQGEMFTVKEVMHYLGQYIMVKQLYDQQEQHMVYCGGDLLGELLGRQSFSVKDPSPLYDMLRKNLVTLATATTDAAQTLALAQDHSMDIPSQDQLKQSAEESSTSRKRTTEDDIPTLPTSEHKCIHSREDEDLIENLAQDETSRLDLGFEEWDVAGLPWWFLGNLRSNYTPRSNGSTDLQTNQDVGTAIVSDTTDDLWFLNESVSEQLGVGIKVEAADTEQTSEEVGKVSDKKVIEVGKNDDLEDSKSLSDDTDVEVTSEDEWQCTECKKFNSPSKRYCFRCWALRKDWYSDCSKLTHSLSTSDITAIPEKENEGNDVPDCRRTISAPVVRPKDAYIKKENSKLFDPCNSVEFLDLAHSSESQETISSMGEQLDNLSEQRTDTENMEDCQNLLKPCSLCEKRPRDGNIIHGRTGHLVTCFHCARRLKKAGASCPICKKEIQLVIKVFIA
In short: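 Competition fluorescence polarization with fluorescein-labeled pDI (p53 mimic) bound to MDMX, read at 489/515 nm. F-pDI:MDMX signal defined 0% inhibition and free F-pDI in Tris buffer 100%. Percent inhibition was taken from the change in polarization relative to F-pDI. IC50 came from Hill-fitted dose-response curves; three technical replicates.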

[2] = Cell toxicity, resazurin, HaCaT; type: cell-based; conditions: human, HaCaT keratinocyte cells
In short: (§1)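 Peptides serially diluted (0.25–32 μM) and incubated 24 h at 37 °C, 5% CO2 with 5000 cells/well. HEK293 was grown in DMEM and HaCaT in RPMI with 2 mM L-glutamine and 10 mM sodium pyruvate, both with 10% FBS and penicillin/streptomycin. Resazurin-to-resorufin fluorescence was read at 560/585 nm. Triton X-100 (0.1%) set 100% and PBS 0% toxicity. CC50 came from Hill-fitted curves; three independent experiments.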

[3] = Cell toxicity, resazurin, HEK293; type: cell-based; conditions: human, HEK293 embryonic kidney cells
In short: as §1

[4] = Cell toxicity, resazurin, PBMCs; type: cell-based; conditions: human, peripheral blood mononuclear cells (PBMCs)
In short: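 Heparinized blood from healthy donors was diluted 1:1 with PBS, separated on Ficoll-Paque (1400 rpm, 30 min) and the interface layer washed three times in PBS. Cells (5000/well) received serially diluted peptide (0.25–32 μM) for 24 h at 37 °C, 5% CO2, then a resazurin read at 560/585 nm. Triton X-100 (0.1%) set 100%, PBS 0%. CC50 came from a Hill fit; single experiment, three donors.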

RBC hemolysis = type: cell-based; conditions: human, red blood cells (RBCs), 0.25% v/v
In short: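 Donor RBCs were pelleted (4000 rpm, 1 min) and washed three times in PBS. Peptides diluted in PBS (0.25–32 μM) were incubated with RBCs (0.25% v/v final) for 1 h at 37 °C. After pelleting, supernatant A415 gave released hemoglobin. Triton X-100 (0.1% final) set 100% and PBS 0% hemolysis. Single experiment, RBCs from three donors.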

MM96L melanoma cells = assay: Cell toxicity, resazurin, MM96L; type: cell-based, human; conditions: p53 WT, 24 h, 0.25–32 μM peptide, mean ± SD, three independent experiments
In short: (§2)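 5000 cells/well were exposed to serially diluted peptide (0.25–32 μM) for 24 h at 37 °C, 5% CO2. Viability was read by resazurin-to-resorufin fluorescence (ex 560, em 585 nm), with 0.1% Triton X-100 set as 100% toxicity and PBS as 0%. CC50 came from a Hill-slope saturation fit. Mean ± SD of three independent experiments on different days.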

MCF7 breast cancer cells = assay: Cell toxicity, resazurin, MCF7; type: cell-based, human; conditions: p53 WT, 24 h, 0.25–32 μM peptide, mean ± SD, three independent experiments
In short: as §2

[5] = system: HeLa cervical cancer cells; assay: Cell toxicity, resazurin, HeLa; type: cell-based, human; conditions: cervix, p53 WT (rep), 24 h, 0.25–32 μM peptide, mean ± SD, three independent experiments
In short: as §2

[6] = system: HCT116 colorectal cancer cells; assay: Cell toxicity, resazurin, HCT116; type: cell-based, human; conditions: p53 WT, 24 h, 0.25–32 μM peptide, mean ± SD, three independent experiments
In short: as §2

MM96L cells = assay: Live-cell confocal microscopy, intracellular location, MM96L; type: cell-based, human; conditions: spinning disc confocal, serum-free media, 1 and 4 μM cPF4PD-A488, 6 μM PF4P_pDI-A488, 1 μM cPF4Pext_pDI-A488
In short: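 MM96L cells were grown in RPMI with 2 mM L-glutamine, 10 mM sodium pyruvate and 10% FBS, and plated at 16 000 per chamber-slide well overnight (37 °C, 5% CO2). Cells were washed into serum-free medium and stained with MitoTracker Red (100 nM final, 5 min). Medium was then replaced with Alexa Fluor 488-labeled peptide in serum-free medium. Cells were imaged live over time at 37 °C, 5% CO2.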

[7] = system: panel of cancerous and noncancerous cell lines, PBMCs and RBCs; assay: Cytotoxic activity across the panel of cell lines; type: cell-based, human; conditions: 24 h, resazurin (RBC 1 h hemolysis)
In short: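 Cell lines and PBMCs (Ficoll-separated from PBS-diluted heparinized blood, PBS-washed) were read by 24 h resazurin fluorescence; PBMC data came from one experiment with three donors. RBCs were washed in PBS, then incubated at 0.25% v/v with peptide in PBS for 1 h at 37 °C. After pelleting, supernatant A415 gave hemoglobin release, with 0.1% Triton X-100 as 100% and PBS as 0%.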

MDA-MB-231 cells [8] = assay: Internalization of labeled peptides, flow cytometry, MDA-MB-231; type: cell-based, human; conditions: read-out: FC50 (peptide concentration to detect fluorescence in 50% of cells), MDA-MB-231, 1 h, serum free medium, 0.06–2 μM labeled peptide, 10 000 cells, at least two independent experiments
In short: (§3)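 Cells were grown in DMEM with 10% FBS and seeded at 10^5 per well overnight (37 °C, 5% CO2). Serial dilutions of Alexa Fluor 488-labeled peptide in serum-free medium were added for 1 h, then cells were harvested. Flow cytometry used ex 488 nm/em 530/30 nm at 330 V, and readings were repeated after Trypan Blue quench (0.02% w/v final). % fluorescent cells was taken above the no-peptide threshold, and FC50 was fitted by Hill equation.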

MCF7 cells = assay: Internalization of labeled peptides, flow cytometry, MCF7; type: cell-based, human; conditions: read-out: FC50 (peptide concentration to detect fluorescence in 50% of cells), MCF7, 1 h, serum free medium, 0.06–2 μM labeled peptide, 10 000 cells, at least two independent experiments
In short: as §3

MDA-MB-231 cells [9] = assay: Live-cell confocal microscopy, intracellular location, MDA-MB-231; type: cell-based, human; conditions: spinning disc confocal, serum-free media, 4 μM (sub-lethal)

Sequence of MDM2 (Q00987 whole entry): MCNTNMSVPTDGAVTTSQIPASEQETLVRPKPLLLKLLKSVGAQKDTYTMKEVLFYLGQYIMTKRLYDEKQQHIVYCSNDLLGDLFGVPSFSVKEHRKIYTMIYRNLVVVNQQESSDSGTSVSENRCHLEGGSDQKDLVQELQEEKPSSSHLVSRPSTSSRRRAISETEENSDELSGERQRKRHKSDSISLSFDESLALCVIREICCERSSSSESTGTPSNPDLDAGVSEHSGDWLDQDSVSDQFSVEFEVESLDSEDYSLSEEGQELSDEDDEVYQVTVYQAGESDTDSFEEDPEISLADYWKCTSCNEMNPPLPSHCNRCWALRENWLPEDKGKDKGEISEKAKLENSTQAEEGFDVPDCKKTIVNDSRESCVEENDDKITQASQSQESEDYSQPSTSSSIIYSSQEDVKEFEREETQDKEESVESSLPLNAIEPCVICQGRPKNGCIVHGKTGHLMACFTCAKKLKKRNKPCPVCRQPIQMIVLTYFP

| Molecule | remaining at 24 h, 50 μM [1] | CC50 at 24 h [2] | CC50 at 24 h [3] | CC50 at 24 h [4] | HC50 at 1 h (RBC hemolysis) | CC50, MM96L (MM96L melanoma cells) | CC50, MCF7 (MCF7 breast cancer cells) | CC50, HeLa [5] | CC50, HCT116 [6] | intracellular location, MM96L (MM96L cells) | other results |
| --- | --- | --- | --- | --- | --- | --- | --- | --- | --- | --- | --- |
| CC[C@H](C)[C@@H]1NC(=O)[C@H](CCCCN)NC(=O)[C@H](CCCCN)NC(=O)[C@H](Cc2ccc(O)cc2)NC(=O)[C@H](CC(C)C)NC(=O)[C@@H]2CCCN2C(=O)CNC(=O)CNC(=O)[C@@H](N)CSSC[C@@H](C(=O)N[C@@H](CCC(=O)O)C(=O)N[C@@H](CO)C(N)=O)NC(=O)[C@H](CC(C)C)NC(=O)[C@H](CCCCN)NC(=O)[C@H](CCCCN)NC(=O)[C@H]([C@@H](C)CC)NC(=O)[C@H]([C@@H](C)CC)NC(=O)[C@H](CCCCN)NC(=O)[C@H](CCCCN)NC(=O)[C@H](Cc2ccc(O)cc2)NC(=O)[C@H](CC(C)C)NC(=O)[C@@H]2CCCN2C(=O)[C@H](C)NC(=O)CNC(=O)CNC(=O)[C@H](CO)NC(=O)CNC(=O)CNC(=O)[C@H](CO)NC(=O)[C@H](CCC(=O)O)NC(=O)[C@H](CC(C)C)NC(=O)[C@H](CC(C)C)NC(=O)[C@H](CCCCN)NC(=O)[C@H](CCCCN)NC(=O)[C@H]([C@@H](C)CC)NC1=O [cPF4PD] (H-CGGPLYKKIIKKLLESGGSGGAPLYKKIIKKLCES-NH2; disulfide 1-33) | ~75% | 9.1 ± 0.7 µM | > 32 µM | 9.1 ± 1.3 µM | > 64 µM | – | – | – | – | – | IC50, inhibition of F-pDI:MDM2 interaction (MDM2): did not inhibit; IC50, inhibition of F-pDI:MDMX interaction (MDMX): did not inhibit |
| LQAPLTFEHYWALLTSGGSGGAPLYKKIIKKLLES-NH2 [PF4P_pDI] | 60% | 17.1 ± 1.6 µM | 27.5 ± 2.3 µM | > 32 µM | > 64 µM | 13.2 ± 0.7 µM | >32 µM | >32 µM | 25.5 ± 2.1 µM | – | inhibition at 0.001 µM (MDM2; read-out: inhibition of F-pDI binding to MDM2): > 50%; inhibition at 0.001 µM (MDMX; read-out: inhibition of F-pDI binding to MDMX): > 50% |
| A488 GCGGPLYKKIIKKLLESIIKKGGXGGSGGLTFEHYWAQLTGGC* (disulfide) [cPF4Pext_pDI-A488] | – | – | – | – | – | – | – | – | – | enter directly into the cell cytoplasm | – |
| APLYKKIIKKLLES-NH2 [PF4P] | – | > 32 µM | > 32 µM | > 32 µM | > 64 µM | >32 µM | >32 µM | >32 µM | – | – | cytotoxic activity against the tested cells [7]: not active against any of the tested cells |
| CGGPLYKKIIKKLLESIIKKGGSGGSGGLTFEHYWAQLTGGC-NH2 (disulfide 1-42) [cPF4Pext_pDI] | – | 7.2 ± 0.3 µM | 19.1 ± 0.5 µM | 4.3 ± 0.4 µM | > 64 µM | 2.5 ± 0.1 µM | 18.6 ± 2.0 µM | ∼32 ± 5 μM | 11.7 ± 0.9 µM | – | IC50 (MDMX): 0.08 µM |
| CQAPLYKKIIKKLLESGGSGGAPLYKKIIKKLLCES* A488 (sidechain bridge or staple) [cPF4PD-A488] | – | – | – | – | – | – | – | – | – | enter directly into the cell cytoplasm | EC50 (MDA-MB-231 cells [8]): 0.16 µM; EC50 (MCF7 cells): 0.65 µM; intracellular location, MDA-MB-231 (MDA-MB-231 cells [9]): entry of the labeled peptide into the cytoplasm was observed within two hours |
| LQAPLYKKIIKKLLESGGSGGAPLYKKIIKKLLES-NH2 [PF4PD] | 20% | 4.3 ± 0.2 µM | 13.7 ± 2.2 µM | 14 ± 0.9 µM | > 64 µM | 1.6 ± 0.1 µM | 17.6 ± 2.0 µM | 17.2 ± 2.2 µM | 4.8 ± 0.8 µM | – | IC50, inhibition of F-pDI:MDM2 interaction (MDM2): did not inhibit; IC50, inhibition of F-pDI:MDMX interaction (MDMX): did not inhibit |
| A488 LQAPLTFEHYWALLTSGGXGGAPLYKKIIKKLLES* [PF4P_pDI-A488] | – | – | – | – | – | – | – | – | – | enter directly into the cell cytoplasm | – |
